Reference: ChEMBL document CHEMBL3352437, “Novel 3,5-bis(arylidene)-4-oxo-1-piperidinyl dimers: structure-activity relationships and potent antileukemic and antilymphoma cytotoxicity” (Eur J Med Chem, 2014)

What was measured:
HCC 2998 = assay: Cytotoxicity against human HCC2998 cells assessed as inhibition of tumor growth after 24 hrs; format: functional, cell-based; settings: HCC 2998, 24 h
[1] = Cytotoxicity against human NCI60 cells assessed as inhibition of tumor growth after 24 hrs; format: functional, cell-based; settings: NCI60, 24 h
COLO 205 = assay: Cytotoxicity against human COLO205 cells assessed as inhibition of tumor growth after 24 hrs; format: functional, cell-based; settings: COLO 205, 24 h
K562 = assay: Antileukemic activity against human K562 cells assessed as inhibition of tumor growth after 24 hrs; format: functional, cell-based; settings: K562, 24 h
KM12 = assay: Cytotoxicity against human KM12 cells assessed as inhibition of tumor growth after 24 hrs; format: functional, cell-based; settings: KM12, 24 h
[2] = Antileukemic activity against human RPMI8226 cells assessed as inhibition of tumor growth after 24 hrs; format: functional, cell-based; settings: rpmi-8226
HL-60(TB) = assay: Antileukemic activity against human HL-60(TB) cells assessed as inhibition of tumor growth after 24 hrs; format: functional, cell-based; settings: HL-60, 24 h
SW-620 = assay: Cytotoxicity against human SW620 cells assessed as inhibition of tumor growth after 24 hrs; format: functional, cell-based; settings: SW-620, 24 h
[3] = Cytotoxicity against human HCT15 cells assessed as inhibition of tumor growth after 24 hrs; format: functional, cell-based; settings: HCT-15, 24 h
SR = assay: Antileukemic activity against human SR cells assessed as inhibition of tumor growth after 24 hrs; format: functional, cell-based
LAPC4 = assay: Cytotoxicity against human LAPC4 cells assessed as dead cells at 1 uM after 24 hrs; format: functional
How it was run: (§1)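 Dienones added as DMSO solutions to cells in RPMI medium and incubated 24 h at 37°C. Cytotoxicity was scored as cell-membrane disruption by propidium iodide staining and expressed as percentage of dead cells, averaged over three independent experiments.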

BJAB = assay: Cytotoxicity against human BJAB cells assessed as dead cells at 1 uM after 24 hrs; format: functional; how it was run: as §1
Raji = assay: Cytotoxicity against human Raji cells assessed as dead cells at 1 uM after 24 hrs; format: functional; how it was run: as §1
Ramos = assay: Cytotoxicity against human Ramos cells assessed as dead cells at 1 uM after 24 hrs; format: functional; how it was run: as §1
CCRF-CEM [4] = assay: Antiproliferative activity against human CEM cells after 72 hrs by coulter counting analysis; format: functional, cell-based
How it was run: (§2)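 Cells exposed to a range of concentrations in RPMI 1640 at 37°C for 72 h. Surviving cells counted by Coulter counter. IC50 taken from concentration-response curves, mean ± SD of at least three independent experiments.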

[5] = Cytotoxicity against human NALM6 cells assessed as dead cells at 1 uM after 24 hrs; format: functional, NALM-6; how it was run: as §1
EL4 = assay: Cytotoxicity against mouse EL4 cells assessed as dead cells at 1 uM after 24 hrs; format: functional; how it was run: as §1
[6] = Cytotoxicity against human MDA231 cells assessed as dead cells at 1 uM after 24 hrs; format: functional, MDA-MB-231; how it was run: as §1
HeLa = assay: Antiproliferative activity against human HeLa cells after 72 hrs by coulter counting analysis; format: functional, cell-based; how it was run: as §2
L1210 = assay: Antiproliferative activity against mouse L1210 cells after 72 hrs by coulter counting analysis; format: functional, cell-based; settings: L1210, 72 h
[7] = Cytotoxicity against human MCF10A cells assessed as dead cells at 1 uM after 24 hrs; format: cell-based; settings: mcf-10a
How it was run: (§3)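 Compounds added from DMSO solutions to cells in medium (RPMI; DMEM for Hs-27 fibroblasts) and incubated 24 h at 37°C. Membrane disruption scored by propidium iodide uptake. Result is percentage of dead cells, average of three independent experiments.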

MCF7 = assay: Cytotoxicity against human MCF7 cells assessed as dead cells at 1 uM after 24 hrs; format: functional; how it was run: as §1
DU-145 = assay: Cytotoxicity against human DU145 cells assessed as dead cells at 1 uM after 24 hrs; format: functional; how it was run: as §1
[8] = Cytotoxicity against human HuT-102 cells assessed as dead cells at 1 uM after 24 hrs; format: functional; how it was run: as §1
[9] = Cytotoxicity against human 22Rvl cells assessed as dead cells at 1 uM after 24 hrs; format: functional; how it was run: as §1
[10] = Cytotoxicity against human MOLT3 cells assessed as dead cells at 1 uM after 24 hrs; format: functional, MOLT-3; how it was run: as §1
HS27 = assay: Cytotoxicity against human HS27 cells assessed as dead cells at 1 uM after 24 hrs; format: cell-based; settings: hs27, 24 h; how it was run: as §3
[11] = Antiproliferative activity against human Molt4/C8 cells after 72 hrs by coulter counting analysis; format: functional, cell-based; settings: MOLT-4, 72 h; how it was run: as §2
YT = assay: Cytotoxicity against human YT cells assessed as dead cells at 1 uM after 24 hrs; format: functional; how it was run: as §1
HCC70 = assay: Cytotoxicity against human HCC70 cells assessed as dead cells at 1 uM after 24 hrs; format: functional; how it was run: as §1
CCRF-CEM [12] = assay: Cytotoxicity against human CEM cells assessed as dead cells at 1 uM after 24 hrs; format: functional; how it was run: as §1
Jurkat = assay: Cytotoxicity against human Jurkat cells assessed as dead cells at 1 uM after 24 hrs; format: functional; how it was run: as §1
[13] = Cytotoxicity against human SupT1 cells assessed as dead cells at 1 uM after 24 hrs; format: functional, SUP-T1; how it was run: as §1

With O=C1/C(=C\c2ccc(O)cc2)CN(C(=O)CC(=O)N2C/C(=C\c3ccc(O)cc3)C(=O)/C(=C/c3ccc(O)cc3)C2)C/C1=C\c1ccc(O)cc1 the IC50 (HCC 2998) was 1740 nM, the IC50 [1] was 1660 nM and the IC50 (COLO 205) was 1660 nM. The IC50 (K562) was 530 nM, the IC50 (KM12) was 690 nM and the IC50 [2] was 350 nM. For the same compound, the IC50 (HL-60(TB)) was 1740 nM, the IC50 (SW-620) was 760 nM and the IC50 [3] was 1170 nM. The IC50 (SR) was 460 nM.

For Cc1ccc(/C=C2/CN(C(=O)CC(=O)N3C/C(=C\c4ccc(C)cc4)C(=O)/C(=C/c4ccc(C)cc4)C3)C/C(=C\c3ccc(C)cc3)C2=O)cc1, the Activity (LAPC4) was 7%, the IC50 (HCC 2998) was 300 nM and the Activity (BJAB) was 60.2%. The Activity (Raji) was 46.5%, the IC50 [1] was 190 nM and the Activity (Ramos) was 83%. For the same compound, the IC50 (CCRF-CEM [4]) was 3440 nM, the Activity [5] was 67.6% and the IC50 (COLO 205) was 170 nM. It also gave an Activity (EL4) of 66.9%, an Activity [6] of 8.6% and an IC50 (HeLa) of 2880 nM. It also gave an IC50 (L1210) of 5380 nM, an Activity [7] of 15.4% and an Activity (MCF7) of 19.1%. For the same compound, the Activity (DU-145) was 21.9%, the IC50 (K562) was 100 nM and the Activity [8] was 50.9%. For the same compound, the Activity [9] was 6.3%, the Activity [10] was 21.3% and the Activity (HS27) was 26.5%. It also gave an IC50 (KM12) of 170 nM, an IC50 [2] of 30 nM and an IC50 [11] of 1890 nM. It also gave an Activity (YT) of 29.1%, an Activity (HCC70) of 10.1% and an IC50 (HL-60(TB)) of 230 nM. The IC50 (SW-620) was 150 nM, the Activity (CCRF-CEM [12]) was 85.7% and the IC50 [3] was 80 nM. For the same compound, the Activity (Jurkat) was 85.5%, the IC50 (SR) was 50 nM and the Activity [13] was 23.6%.

COc1cc(/C=C/C(=O)CC(=O)/C=C/c2ccc(O)c(OC)c2)ccc1O [CURCUMIN] showed an IC50 (CCRF-CEM [4]) of 8160 nM, an IC50 (HeLa) of 21200 nM and an IC50 (L1210) of 15100 nM. The IC50 [11] was 6460 nM.

Work on COc1ccc(/C=C2\CN(C(=O)C(=O)N3C/C(=C\c4ccc(OC)cc4)C(=O)/C(=C/c4ccc(OC)cc4)C3)C/C(=C\c3ccc(OC)cc3)C2=O)cc1 yielded an Activity (LAPC4) of 1.9%, an Activity (BJAB) of 45.8% and an Activity (Raji) of 69.1%. For the same compound, the Activity (Ramos) was 53.7%, the IC50 (CCRF-CEM [4]) was 95100 nM and the Activity [5] was 62.6%. For the same compound, the Activity (EL4) was 71.7%, the Activity [6] was 0.6% and the IC50 (HeLa) was 59900 nM. The IC50 (L1210) was 202000 nM, the Activity [7] was 9.9% and the Activity (MCF7) was 16.2%. For the same compound, the Activity (DU-145) was 11.4%, the Activity [8] was 6.7% and the Activity [9] was 0%. The Activity [10] was 49.6%, the Activity (HS27) was 0.6% and the IC50 [11] was 33100 nM. The Activity (YT) was 5.8%, the Activity (HCC70) was 14.7% and the Activity (CCRF-CEM [12]) was 71.9%. The Activity (Jurkat) was 72% and the Activity [13] was 15.2%.

Compound COc1ccc(/C=C2/CN(C(=O)CC(=O)N3C/C(=C\c4ccc(OC)cc4)C(=O)/C(=C/c4ccc(OC)cc4)C3)C/C(=C\c3ccc(OC)cc3)C2=O)cc1 has an IC50 (CCRF-CEM [4]) of 369000 nM, an IC50 (HeLa) of 219000 nM and an IC50 (L1210) of over 500000 nM. It also gave an IC50 [11] of 449000 nM.

Work on O=c1[nH]cc(F)c(=O)[nH]1 [FLUOROURACIL] yielded an IC50 [1] of 29500 nM and an IC50 [2] of 3550 nM.

In the case of CN(C)c1ccc(/C=C2\CN(C(=O)C(=O)N3C/C(=C\c4ccc(N(C)C)cc4)C(=O)/C(=C/c4ccc(N(C)C)cc4)C3)C/C(=C\c3ccc(N(C)C)cc3)C2=O)cc1, the IC50 (CCRF-CEM [4]) is reported as 276000 nM, the IC50 (HeLa) is reported as over 500000 nM and the IC50 (L1210) is reported as 297000 nM. For the same compound, the IC50 [11] was 437000 nM.
